The source made the active and inactive calls. No cut-off for these calls is given here.
Tests used:
[1] = biological target: Transcription factor Jun (Homo sapiens) (UniProt P05412); experiment: Inhibition of TGFbeta1-induced AP-1 binding activity in human SNU182 cells at 20 to 40 uM measured after 48 hrs in presence of zingerone by luciferase reporter gene assay; format: cell-based
Method in brief: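 SNU182 transfected with pGL4.44-AP-1-RE-Luc or empty pGL4.44, pretreated with the mixture (20 and 40 µM), then stimulated with TGF-β1 or DMSO. Luciferase reporter activity read. Mean±SD of triplicates.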

[2] = biological target: T1, NF-kappa-B inhibitor alpha (Homo sapiens) (UniProt P25963); experiment: Inhibition of TGFbeta1-induced IkB-alpha phosphorylation in human SNU182 cells at 20 to 40 uM preincubated for 2 hrs followed by TGFbeta1 addition measured after 120 mins in presence of zingerone by Western blot method; format: cell-based
T1 sequence (whole entry): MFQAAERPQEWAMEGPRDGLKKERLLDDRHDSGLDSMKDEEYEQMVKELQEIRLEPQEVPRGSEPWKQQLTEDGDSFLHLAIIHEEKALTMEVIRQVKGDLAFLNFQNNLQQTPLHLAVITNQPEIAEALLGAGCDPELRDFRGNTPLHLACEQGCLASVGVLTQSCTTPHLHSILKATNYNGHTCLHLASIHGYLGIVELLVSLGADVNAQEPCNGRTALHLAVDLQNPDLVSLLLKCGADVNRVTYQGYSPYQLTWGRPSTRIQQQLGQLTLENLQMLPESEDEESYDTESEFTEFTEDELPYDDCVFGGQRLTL
Method in brief: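 SNU182 cells pretreated with the mixture (20 and 40 µM) for 2 h, then exposed to TGF-β1 for 120 min. IκB protein assessed by Western blot, with GAPDH loading control.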

[3] = biological target: Mitogen-activated protein kinase; ERK1/ERK2 (Homo sapiens) (UniProt P27361+P28482); experiment: Inhibition of TGFbeta1-induced p44/42 MAPK phosphorylation in human SNU182 cells measured after 48 hrs in presence of zingerone by Western blot method; format: cell-based
Method in brief: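 SNU182 cells incubated 48 h with TGF-β1 5 ng/ml alone or together with the mixture at 20 and 40 µM, then lysed. Phospho-p42/44 MAPK detected by Western blot, with total p42/44 MAPK as loading control.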

SNU-182 [4] = experiment: Inhibition of TGFbeta1-induced epithelial-mesenchymal transition in human SNU182 cells assessed as reduction in upregulation of Snail expression preincubated for 2 hrs followed by TGFbeta1 addition measured after 48 hrs in presence of zingerone by Western blot method; format: functional, cell-based
Method in brief: (§1)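 SNU182 cells pretreated 2 h with single agents (12.5 or 40 µM) or the mixture (20 and 40 µM), then stimulated with TGF-β1 5 ng/ml for 48 h. E-cadherin and Snail protein detected by Western blot, with GAPDH as loading control.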

Homo sapiens = species: Homo sapiens; experiment: Inhibition of TGFbeta1-induced NF-kB binding activity in human SNU182 cells at 20 to 40 uM measured after 48 hrs in presence of zingerone by luciferase reporter gene assay; format: cell-based
Method in brief: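 Cells transfected with pGL4.32-NF-κB-RE-Luc or empty pGL4.32, then treated with the mixture and/or TGF-β1. Luciferase reporter activity read. Mean±SD of triplicates.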

SNU-182 [5] = experiment: Inhibition of TGFbeta1-induced epithelial-mesenchymal transition in human SNU182 cells assessed as reduction in upregulation of Snail expression at 40 uM preincubated for 2 hrs followed by TGFbeta1 addition measured after 48 hrs by Western blot method; format: functional, cell-based; method in brief: as §1
SNU-182 [6] = experiment: Inhibition of TGFbeta1-induced epithelial-mesenchymal transition in human SNU182 cells assessed as reduction in MMP2 mRNA expression at 40 uM preincubated for 2 hrs followed by TGFbeta1 addition measured after 48 hrs by qRT-PCR method; format: functional, cell-based
Method in brief: (§2)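 SNU182 cells pretreated 2 h with single agents (12.5 or 40 µM) or the mixture (20 or 40 µM), then TGF-β 5 ng/ml for 48 h. MMP-2 and MMP-9 mRNA measured by RT-PCR with densitometry and by qRT-PCR, fold change by the 2^-ΔΔCt method. Mean±SD of triplicates.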

SNU-182 [7] = experiment: Growth inhibition of human SNU182 cells at <50 uM after 48 hrs by CCK8 assay; format: functional, cell-based
SNU-182 [8] = experiment: Inhibition of TGFbeta1-induced epithelial-mesenchymal transition in human SNU182 cells assessed as reduction in MMP9 mRNA expression preincubated for 2 hrs followed by TGFbeta1 addition measured after 48 hrs in presence of (E)-1-(9-Ethyl-9H-carbazol-3-yl)-5-(4-hydroxy-3-methoxyphenyl)pent-1-en-3-one by qRT-PCR method; format: functional, cell-based; method in brief: as §2
SNU-182 [9] = experiment: Inhibition of TGFbeta1-induced migration in human SNU182 cells at 40 uM measured after 48 hrs in presence of (E)-1-(9-Ethyl-9H-carbazol-3-yl)-5-(4-hydroxy-3-methoxyphenyl)pent-1-en-3-one by wound healing assay; format: functional, cell-based
Method in brief: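 Wound healing: SNU182 monolayers at about 90% confluence scratched with a pipette tip and washed. Medium with TGF-β1, with or without 40 µM mixture, then added. Wound imaged at 0 and 48 h; relative motility from cell surface area. Mean±SD of triplicates.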

Chain of Mitogen-activated protein kinase; ERK1/ERK2 (Homo sapiens) (P27361 whole entry, looked up): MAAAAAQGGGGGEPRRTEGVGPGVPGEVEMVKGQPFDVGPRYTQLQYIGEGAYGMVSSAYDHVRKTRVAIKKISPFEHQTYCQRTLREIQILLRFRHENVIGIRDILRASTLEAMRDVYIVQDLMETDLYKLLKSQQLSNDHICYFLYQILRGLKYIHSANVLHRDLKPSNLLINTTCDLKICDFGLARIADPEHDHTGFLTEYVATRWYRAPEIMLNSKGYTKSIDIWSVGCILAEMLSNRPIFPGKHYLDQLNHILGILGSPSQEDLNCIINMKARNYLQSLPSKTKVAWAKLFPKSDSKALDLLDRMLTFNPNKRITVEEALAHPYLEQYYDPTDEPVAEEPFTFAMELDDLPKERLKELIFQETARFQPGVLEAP
Chain of Mitogen-activated protein kinase; ERK1/ERK2 (Homo sapiens) (P28482 whole entry, looked up): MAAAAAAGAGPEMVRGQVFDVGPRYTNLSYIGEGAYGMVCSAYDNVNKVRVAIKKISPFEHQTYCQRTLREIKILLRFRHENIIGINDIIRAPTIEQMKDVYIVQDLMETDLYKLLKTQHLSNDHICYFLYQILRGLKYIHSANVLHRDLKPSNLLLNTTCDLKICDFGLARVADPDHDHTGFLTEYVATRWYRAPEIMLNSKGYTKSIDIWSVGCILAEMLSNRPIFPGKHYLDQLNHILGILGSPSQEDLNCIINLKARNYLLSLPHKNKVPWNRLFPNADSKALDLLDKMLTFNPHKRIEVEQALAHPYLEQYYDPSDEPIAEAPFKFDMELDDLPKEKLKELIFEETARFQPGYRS
Chain of Transcription factor Jun (Homo sapiens) (P05412 whole entry): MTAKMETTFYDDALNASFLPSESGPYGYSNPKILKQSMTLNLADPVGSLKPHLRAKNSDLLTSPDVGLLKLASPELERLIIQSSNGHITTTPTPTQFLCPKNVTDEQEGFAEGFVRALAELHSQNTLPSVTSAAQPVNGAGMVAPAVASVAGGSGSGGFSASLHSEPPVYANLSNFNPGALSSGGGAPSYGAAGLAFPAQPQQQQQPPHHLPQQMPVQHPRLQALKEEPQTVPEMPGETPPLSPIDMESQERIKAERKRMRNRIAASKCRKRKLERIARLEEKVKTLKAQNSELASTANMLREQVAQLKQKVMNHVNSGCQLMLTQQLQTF

## CCn1c2ccccc2c2cc(/C=C/C(=O)CCc3ccc(O)c(OC)c3)ccc21
[1]
  inhibition: Active
[2]
  inhibition: Active
[3]
  inhibition: Dose-dependent effect
SNU-182 [4]
  inhibition: Dose-dependent effect
Homo sapiens
  inhibition: Active

## COc1cc(CCC(C)=O)ccc1O
SNU-182 [5]
  inhibition: inactive
SNU-182 [6]
  inhibition: inactive
SNU-182 [7]
  growth inhibition (GI): inactive
SNU-182 [8]
  inhibition: Dose-dependent effect
SNU-182 [9]
  inhibition: Active
